Data: ChEMBL document CHEMBL4715738, “In Vitro Antibacterial Activity of Curcumin-Polymyxin B Combinations against Multidrug-Resistant Bacteria Associated with Traumatic Wound Infections” (J Nat Prod, 2016)
≈ marks a conversion by molar mass, not a printed value.

Columns and labels:
Streptococcus pyogenes [1] = assay: Antibacterial activity against Streptococcus pyogenes SPY1 assessed as reduction in bacterial growth incubated for 24 hrs; assay type: functional
Staphylococcus aureus [2] = assay: Antibacterial activity against vancomycin-intermediate resistant Staphylococcus aureus Mu50 assessed as reduction in bacterial growth incubated for 24 hrs; assay type: functional
[3] = tested on: Stenotrophomonas maltophilia; assay: Antibacterial activity against Stenotrophomonas maltophilia SMS01 assessed as reduction in bacterial growth incubated for 24 hrs in presence of curcumin; assay type: functional
Pseudomonas aeruginosa [4] = assay: Antibacterial activity against Pseudomonas aeruginosa PA30 harboring VIM-2 assessed as reduction in bacterial growth incubated for 24 hrs; assay type: functional
[5] = tested on: Stenotrophomonas maltophilia; assay: Antibacterial activity against Stenotrophomonas maltophilia SMS01 assessed as reduction in bacterial growth incubated for 24 hrs; assay type: functional
[6] = tested on: Stenotrophomonas maltophilia; assay: Antibacterial activity against Stenotrophomonas maltophilia NCTC 10258 assessed as reduction in bacterial growth incubated for 24 hrs in presence of curcumin; assay type: functional
Streptococcus pyogenes [7] = assay: Antibacterial activity against Streptococcus pyogenes SPY2 assessed as reduction in bacterial growth incubated for 24 hrs; assay type: functional
Acinetobacter baumannii [8] = assay: Antibacterial activity against Acinetobacter baumannii AB12 harboring OXA-23 assessed as reduction in bacterial growth incubated for 24 hrs; assay type: functional
[9] = tested on: Stenotrophomonas maltophilia; assay: Synergistic antibacterial activity against Stenotrophomonas maltophilia SMB07 assessed as fractional inhibitory concentration index measured after 24 hrs in presence of curcumin by checkerboard assay; assay type: functional
In short: (§1)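 FICI calculated from combination MICs; ≤0.5 taken as synergy and >0.5–4.0 as additive. Where an MIC was not reached, the dilution above the highest concentration tested was used in the calculation. Run in triplicate and reported as means.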

Staphylococcus aureus [10] = assay: Antibacterial activity against methicillin-resistant Staphylococcus aureus NCTC 12493 assessed as reduction in bacterial growth incubated for 24 hrs; assay type: functional
Enterococcus faecium [11] = assay: Antibacterial activity against vancomycin-resistant Enterococcus faecium OEF65 assessed as reduction in bacterial growth incubated for 24 hrs; assay type: functional
Acinetobacter baumannii [12] = assay: Antibacterial activity against Acinetobacter baumannii AB16 harboring OXA-23 clone 2 assessed as reduction in bacterial growth incubated for 24 hrs; assay type: functional
Escherichia coli [13] = assay: Antibacterial activity against Escherichia coli EC204 harboring NDM-1 assessed as reduction in bacterial growth incubated for 24 hrs; assay type: functional
Pseudomonas aeruginosa [14] = assay: Antibacterial activity against Pseudomonas aeruginosa ATCC 27853 assessed as log reduction in colony forming units at MIC measured after 6 hrs by time kill assay; assay type: functional
In short: (§2)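 Time-kill in Mueller-Hinton 2 broth. Inoculum was a 1/1000 dilution of a 16 h overnight culture, about 10^6 CFU/mL, 10 mL per tube. Arms were each agent alone at ×1 MIC, or the combination at ×1 MIC plus ×0.5 MIC partner. Incubated at 37 °C with continuous agitation for 24 h. Samples taken at 0, 2, 4, 6 and 24 h, serially diluted and plated on IsoSensitest agar for CFU counts.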

Acinetobacter baumannii [15] = assay: Antibacterial activity against Acinetobacter baumannii NCTC 19606 assessed as reduction in bacterial growth incubated for 24 hrs; assay type: functional
Acinetobacter baumannii [16] = assay: Antibacterial activity against Acinetobacter baumannii AB14 harboring OXA-23 clone 1 assessed as reduction in bacterial growth incubated for 24 hrs; assay type: functional
[17] = tested on: Stenotrophomonas maltophilia; assay: Antibacterial activity against Stenotrophomonas maltophilia SMB07 assessed as reduction in bacterial growth incubated for 24 hrs; assay type: functional
Pseudomonas aeruginosa [18] = assay: Antibacterial activity against Pseudomonas aeruginosa ATCC 27853 assessed as reduction in bacterial growth incubated for 24 hrs; assay type: functional
Enterococcus faecalis [19] = assay: Antibacterial activity against Enterococcus faecalis ATCC 29212 assessed as reduction in bacterial growth incubated for 24 hrs; conditions: ATCC 29212, 24 h
Escherichia coli [20] = assay: Antibacterial activity against Escherichia coli NCTC 12241 assessed as reduction in bacterial growth incubated for 24 hrs; assay type: functional
[21] = tested on: Stenotrophomonas maltophilia; assay: Synergistic antibacterial activity against Stenotrophomonas maltophilia SMS01 assessed as fractional inhibitory concentration index measured after 24 hrs in presence of curcumin by checkerboard assay; assay type: functional; in short: as §1
Streptococcus pyogenes [22] = assay: Antibacterial activity against Streptococcus pyogenes SPY3 assessed as reduction in bacterial growth incubated for 24 hrs; assay type: functional
Pseudomonas aeruginosa [23] = assay: Antibacterial activity against Pseudomonas aeruginosa PA14 assessed as reduction in bacterial growth incubated for 24 hrs; assay type: functional
[24] = tested on: Stenotrophomonas maltophilia; assay: Antibacterial activity against Stenotrophomonas maltophilia NCTC 10258 assessed as reduction in bacterial growth incubated for 24 hrs; assay type: functional
Staphylococcus aureus [25] = assay: Antibacterial activity against Staphylococcus aureus ATCC 25923 assessed as reduction in bacterial growth incubated for 24 hrs; assay type: functional
Enterococcus faecium [26] = assay: Antibacterial activity against vancomycin-resistant Enterococcus faecium OEF42 assessed as reduction in bacterial growth incubated for 24 hrs; assay type: functional
Staphylococcus aureus [27] = assay: Antibacterial activity against vancomycin-intermediate resistant Staphylococcus aureus Mu50 assessed as reduction in bacterial growth incubated for 24 hrs in presence of curcumin; assay type: functional
Pseudomonas aeruginosa [28] = assay: Antibacterial activity against Pseudomonas aeruginosa PAO1 assessed as reduction in bacterial growth incubated for 24 hrs; assay type: functional
Escherichia coli [29] = assay: Antibacterial activity against Escherichia coli EC2 harboring CTX-M-15 assessed as reduction in bacterial growth incubated for 24 hrs; assay type: functional
Enterococcus faecalis [30] = assay: Synergistic antibacterial activity against […] Enterococcus faecalis ATCC 29212 assessed as fractional inhibitory concentration index measured after 24 hrs in presence of curcumin by checkerboard assay; assay type: functional
In short: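 FICI was derived from checkerboard MICs. Synergy was defined as FICI ≤ 0.5 and additive as FICI > 0.5−4.0. Where an MIC was not reached, the dilution above the maximum dose was used in the FICI calculation. Experiments were run in triplicate and reported as means.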

Pseudomonas aeruginosa [31] = assay: Antibacterial activity against Pseudomonas aeruginosa ATCC 27853 assessed as log reduction in colony forming units at 0.5 fold MIC measured after 24 hrs by time kill assay; assay type: functional; conditions: in the assay text read “1 fold MIC” for “0.5 fold MIC”; in short: as §2
Enterococcus faecium [32] = assay: Antibacterial activity against vancomycin-resistant Enterococcus faecium OEF42 assessed as reduction in bacterial growth incubated for 24 hrs in presence of polymyxin B; assay type: functional
Staphylococcus aureus [33] = assay: Antibacterial activity against Staphylococcus aureus ATCC 25923 assessed as reduction in bacterial growth incubated for 24 hrs in presence of polymyxin B; assay type: functional
Streptococcus pyogenes [34] = assay: Potentiation of polymyxin B-induced antibacterial activity against Streptococcus pyogenes SPY2 assessed as fold reduction in polymyxin B MIC measured after 24 hrs […] checkerboard assay; assay type: functional
In short: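 Polymyxin B MIC measured alone and in combination with curcumin; fold reduction derived from the two MICs. Experiments run in triplicate and reported as mean values.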

Escherichia coli [35] = assay: Potentiation of polymyxin B-induced antibacterial activity against Escherichia coli EC2 harboring CTX-M-15 assessed as fold reduction in polymyxin B MIC measured after 24 hrs […] checkerboard assay; assay type: functional
In short: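 Combination MICs from the checkerboard used for FICI calculation. Where no MIC was reached, the dilution above the top dose was used in the FICI. Run in triplicate; mean values reported.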

Acinetobacter baumannii [36] = assay: Antibacterial activity against Acinetobacter baumannii AB14 harboring OXA-23 clone 1 assessed as reduction in bacterial growth incubated for 24 hrs in presence of polymyxin B; assay type: functional
Pseudomonas aeruginosa [37] = assay: Antibacterial activity against Pseudomonas aeruginosa PA30 harboring VIM-2 assessed as reduction in bacterial growth incubated for 24 hrs in presence of polymyxin B; assay type: functional

CC[C@H](C)CCCCC(=O)N[C@@H](CCN)C(=O)N[C@H](C(=O)N[C@@H](CCN)C(=O)N[C@H]1CCNC(=O)[C@H]([C@@H](C)O)NC(=O)[C@H](CCN)NC(=O)[C@H](CCN)NC(=O)[C@H](CC(C)C)NC(=O)[C@@H](Cc2ccccc2)NC(=O)[C@H](CCN)NC1=O)[C@@H](C)O.O=S(=O)(O)O
MIC (Streptococcus pyogenes [1]): 6.1 µM
MIC (Staphylococcus aureus [2]): 98 µM
MIC [3]: 0.024 µM
MIC (Pseudomonas aeruginosa [4]): 0.39 µM
MIC [5]: 6.1 µM
MIC [6]: 0.008 µM
MIC (Streptococcus pyogenes [7]): 12.3 µM
MIC (Acinetobacter baumannii [8]): 0.19 µM
fractional inhibitory concentration index (FICI) [9]: 0.023
MIC (Staphylococcus aureus [10]): 98 µM
MIC (Enterococcus faecium [11]): 49 µM
MIC (Acinetobacter baumannii [12]): 0.19 µM
MIC (Escherichia coli [13]): 0.096 µM
Activity (Pseudomonas aeruginosa [14]): 2 log10CFU/ml
MIC (Acinetobacter baumannii [15]): 0.19 µM
MIC (Acinetobacter baumannii [16]): 0.096 µM
MIC [17]: 1.5 µM
MIC (Pseudomonas aeruginosa [18]): 0.39 µM
MIC (Enterococcus faecalis [19]): 98 µM
MIC (Escherichia coli [20]): 0.048 µM
fractional inhibitory concentration index (FICI) [21]: 0.012
MIC (Streptococcus pyogenes [22]): 3.1 µM
MIC (Pseudomonas aeruginosa [23]): 0.78 µM
MIC [24]: 1.5 µM
MIC (Staphylococcus aureus [25]): 98 µM
MIC (Enterococcus faecium [26]): 98 µM
MIC (Staphylococcus aureus [27]): 1.5 µM
MIC (Pseudomonas aeruginosa [28]): 0.78 µM
MIC (Escherichia coli [29]): 0.096 µM
fractional inhibitory concentration index (FICI) (Enterococcus faecalis [30]): 0.251

COc1cc(/C=C/C(=O)CC(=O)/C=C/c2ccc(O)c(OC)c2)ccc1O [CURCUMIN]
MIC (Streptococcus pyogenes [1]): 350 µM (≈ 129 µg/mL)
MIC (Staphylococcus aureus [2]): 2780 µM (≈ 1020 µg/mL)
MIC (Pseudomonas aeruginosa [4]): 2780 µM (≈ 1020 µg/mL)
Activity (Pseudomonas aeruginosa [31]): 2 log10CFU/ml
MIC [5]: 2780 µM (≈ 1020 µg/mL)
MIC (Streptococcus pyogenes [7]): 174 µM (≈ 64.1 µg/mL)
MIC (Acinetobacter baumannii [8]): 2780 µM (≈ 1020 µg/mL)
MIC (Staphylococcus aureus [10]): 2780 µM (≈ 1020 µg/mL)
MIC (Enterococcus faecium [11]): 174 µM (≈ 64.1 µg/mL)
MIC (Acinetobacter baumannii [12]): 2780 µM (≈ 1020 µg/mL)
MIC (Escherichia coli [13]): 2780 µM (≈ 1020 µg/mL)
MIC (Enterococcus faecium [32]): 22 µM
MIC (Acinetobacter baumannii [15]): 2780 µM (≈ 1020 µg/mL)
MIC (Staphylococcus aureus [33]): 87 µM
MIC (Acinetobacter baumannii [16]): 1390 µM (≈ 512 µg/mL)
MIC [17]: 2780 µM (≈ 1020 µg/mL)
MIC (Pseudomonas aeruginosa [18]): 1390 µM (≈ 512 µg/mL)
MIC (Enterococcus faecalis [19]): 350 µM (≈ 129 µg/mL)
MIC (Escherichia coli [20]): 2780 µM (≈ 1020 µg/mL)
MIC (Streptococcus pyogenes [22]): 174 µM (≈ 64.1 µg/mL)
MIC (Pseudomonas aeruginosa [23]): 1390 µM (≈ 512 µg/mL)
MIC [24]: 2780 µM (≈ 1020 µg/mL)
MIC (Staphylococcus aureus [25]): 2780 µM (≈ 1020 µg/mL)
MIC (Enterococcus faecium [26]): 350 µM (≈ 129 µg/mL)
fold change (FC) (Streptococcus pyogenes [34]): 3
fold change (FC) (Escherichia coli [35]): 3
MIC (Pseudomonas aeruginosa [28]): 1390 µM (≈ 512 µg/mL)
MIC (Escherichia coli [29]): 2780 µM (≈ 1020 µg/mL)
MIC (Acinetobacter baumannii [36]): 174 µM
MIC (Pseudomonas aeruginosa [37]): 174 µM
